Structures are written as SMILES.

The nature of experiment [1]: The compound was tested for inhibitory activity against vascular cell adhesion molecule (VCAM)-1 mediated cell adhesion in Human aortic endothelial cell culture, by using HAEC surface expression assay at 50 uM. In kind it is functional. A digest of the protocol:
(§1)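 Human aortic endothelial cells at confluence were incubated with TNF-α (250 U/mL) and compound (0.005% DMSO final) for 18 h, then formalin-fixed. Cells were probed with anti-VCAM-1 mAb (2 h, 37 °C), then biotin anti-mouse IgG+IgM F(ab)₂ (1 h), then [¹²⁵I]streptavidin (15 min, 4 °C). NaOH digests were counted.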

Experiment [2] can be described thus: The compound was tested for cell adhesion by measuring the inhibitory concentration against Human umbilical vein endothelial cell (HUVEC) activation, using Na51CrO4 as radioligand. Type of experiment: functional, cell-based.
The nature of experiment [3]: The compound was tested for inhibitory activity against intercellular adhesion molecule (ICAM)-1 mediated cell adhesion in Human umbilical endothelial cell culture, by using HUVEC surface expression assay. In kind it is functional, cell-based. In a few lines:
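HUVECs were pretreated with compound for 30 min, then stimulated with TNF-α (140 U/mL final) for 4 h at 37 °C. Unstimulated background was subtracted and results given as % inhibition versus vehicle. IC50 came from linear regression; average of two triplicate assays.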

A short description of experiment [4]: The compound was tested for inhibitory activity against E-Selectin mediated cell adhesion in Human umbilical endothelial cell culture, by using HUVEC surface expression assay. In kind it is functional, cell-based. In a few lines: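 Confluent HUVECs were given compound 30 min before TNF-α (140 U/mL final), then incubated 4 h at 37 °C. Unstimulated background was subtracted and results given as % inhibition versus vehicle. IC50 came from linear regression; average of two assays, each in triplicate.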

Experiment [5] is described as follows: The compound was tested for inhibitory activity against intercellular adhesion molecule (ICAM)-1 mediated cell adhesion in Human aortic endothelial cell culture, by using HAEC surface expression assay at 50 uM. In kind it is functional. A digest of the protocol:
(§2)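 Confluent human aortic endothelial cells were incubated with TNF-α (250 U/mL) and compound (0.005% DMSO final) for 18 h. Cells were formalin-fixed and probed with anti-ICAM-1 mAb (2 h, 37 °C), then peroxidase anti-mouse IgG (1 h) and colour reagent (15 min). Read-out was OD414.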

Experiment [6] is described as follows: The compound was tested for cell adhesion by measuring the inhibitory concentration against Human umbilical vein endothelial cell (HUVEC) activation, using calcein-AM as radioligand. In kind it is functional, cell-based.
Experiment [7] is described as follows: The compound was tested for cell adhesion by measuring the inhibitory concentration against Human umbilical vein endothelial cell (HUVEC) activation, using calcein-AM as radioligand at 100 uM. In kind it is functional.
Experiment [8] in a line: The compound was tested for cell adhesion by measuring the inhibitory concentration against Human umbilical vein endothelial cell (HUVEC) activation using neutrophils labelled with calcein-AM at 100 uM. Type of experiment: functional.
Experiment [9] in a line: cell adhesion assay; measuring the inhibitory concentration against Human umbilical vein endothelial cell (HUVEC) activation, using Na51CrO4 as radioligand at 100 uM. In kind it is functional. As to conditions: in the assay text read “calcein-AM” for “Na51CrO4”.
Experiment [10] in a line: Tested for cell adhesion by measuring the inhibitory concentration against Human umbilical vein endothelial cell (HUVEC) activation, using Na51CrO4 as radioligand at 100 uM. Type of experiment: functional. A digest of the protocol: (§3)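 Confluent second-passage HUVEC monolayers were stimulated with TNF-α (200 U/mL) for 4 h with or without compound at 100 μM, then washed. Fresh human neutrophils labelled with Na⁵¹CrO₄ (5 × 10⁵) were added for 30 min at 37 °C. Non-adherent cells were aspirated and adherent cells lysed in NH₄OH; lysates were γ-counted. Results are % inhibition of TNF-stimulated adherence, triplicate. IC50 came from linear regression at 33.3–1.0 μM.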

Experiment [11] can be described thus: The compound was tested for cell adhesion by measuring the inhibitory concentration against Human umbilical vein endothelial cell (HUVEC) activation, using Na51CrO4 as radioligand at 50 uM. In kind it is functional.
The nature of experiment [12]: The compound was tested for cell adhesion by measuring the inhibitory concentration against Human umbilical vein endothelial cell (HUVEC) activation, using Na51CrO4 as radioligand at 100 uM. Type of experiment: functional. A digest of the protocol:
as §3

The nature of experiment [13]: The compound was tested for cell adhesion by measuring the inhibitory concentration against Human umbilical vein endothelial cell (HUVEC) activation, using Na51CrO4 as radioligand at 100 micro M. Type of experiment: functional. A digest of the protocol:
as §3

Experiment [14] in a line: Inhibitory activity against Human umbilical vein endothelial cell (HUVEC) activation, using Na51CrO4 as radioligand at 100 uM. Type of experiment: functional. In a few lines:
as §3

The subject of experiment [15] is Rattus norvegicus. Briefly: Inhibitory activity against Mycobacterium-induced foot-pad edema(MFE). In kind it is functional.
The nature of experiment [16]: The compound was tested for inhibitory activity against intercellular adhesion molecule (ICAM)-1 mediated cell adhesion in Human aortic endothelial cell culture, by using HAEC surface expression assay. Type of experiment: functional, cell-based. A digest of the protocol:
as §2

Experiment [17] in a line: The compound was tested for inhibitory activity against vascular cell adhesion molecule (VCAM)-1 mediated cell adhesion in Human aortic endothelial cell culture, by using HAEC surface expression assay. Type of experiment: functional, cell-based. A digest of the protocol:
as §1

A short description of experiment [18]: Inhibitory activity against E-Selectin mediated cell adhesion in Human umbilical endothelial cell culture, by using HUVEC surface expression assay at 50 uM. In kind it is functional. A digest of the protocol: (§4)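 Confluent HUVECs were given compound 30 min before TNF-α (140 U/mL final), then incubated 4 h at 37 °C. Cells were formalin-fixed and surface E-selectin detected by cell ELISA (mouse anti-E-selectin 0.5 μg/mL, peroxidase anti-mouse IgG), with absorbance at 414 nm. Unstimulated background was subtracted and results given as % inhibition versus vehicle. IC50 came from linear regression; average of two assays, each in triplicate.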

Experiment [19] concerns Rattus norvegicus. Nature of the experiment: Inhibitory activity against Mycobacterium-induced foot-pad edema(MFE)at 50 mg/kg. Type of experiment: functional.
The nature of experiment [20]: Inhibitory activity against intercellular adhesion molecule (ICAM)-1 mediated cell adhesion in Human umbilical endothelial cell culture, by using HUVEC surface expression assay at 50 uM. In kind it is functional. In a few lines: (§5)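 HUVECs were pretreated with compound for 30 min, then stimulated with TNF-α (140 U/mL final) for 4 h at 37 °C. After formalin fixation, surface ICAM-1 was measured by cell ELISA (mouse anti-ICAM-1 0.5 μg/mL, peroxidase anti-mouse IgG), with absorbance at 414 nm. Unstimulated background was subtracted and results given as % inhibition versus vehicle. IC50 came from linear regression; average of two triplicate assays.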

The nature of experiment [21]: Inhibitory activity against intercellular adhesion molecule (ICAM)-1 mediated cell adhesion in Human umbilical endothelial cell culture, by using HUVEC surface expression assay. Type of experiment: functional, cell-based. A digest of the protocol: as §5
Experiment [22] in a line: Inhibitory activity against E-Selectin mediated cell adhesion in Human umbilical endothelial cell culture, by using HUVEC surface expression assay. Type of experiment: functional, cell-based. In a few lines: as §4
Experiment [23] deals with Rattus norvegicus. Nature of the experiment: Inhibitory activity against Mycobacterium-induced foot-pad edema(MFE) at 50 mg/kg. In kind it is functional.
Experiment [24] is described as follows: The compound was tested for cell adhesion by measuring the inhibitory concentration against Human umbilical vein endothelial cell (HUVEC) activation, using calcein-AM radioligand at 100 uM. In kind it is functional.
A short description of experiment [25]: The compound was tested for inhibitory activity against vascular cell adhesion molecule (VCAM)-1 mediated cell adhesion in Human aortic endothelial cell culture, by using HAEC surface expression assay at 50 micro M.
A short description of experiment [26]: The compound was tested for inhibitory activity against intercellular adhesion molecule (ICAM)-1 mediated cell adhesion in Human aortic endothelial cell culture, by using HAEC surface expression assay at 50 micro M.

For orientation: inhibition means the change of the read-out against control, counted positive when it falls. In general, IC50 refers to the midpoint of a concentration-inhibition curve. Take `COc1ccc2ccc(C(N)=O)c(OC(C)C)c2c1`: the values for the inhibition at 50 µM in experiment [1] and in experiment [5] were 81% and 86%, respectively. Besides, the IC50 in [2] turned out to be 11 µM; in [3], 5.2 µM; in experiment [4], 8.6 µM.
For `CC(C)Sc1c(C(N)=O)sc2ccc(O)cc12`, in experiment [6], the IC50 is 3.6 µM.
In the case of `COc1ccc2sc(C(N)=O)c(SCCCCC(=O)O)c2c1`, the inhibition at 100 µM in experiment [7] was 37%.
On to `CCNC(=O)c1oc2ccc(OC)cc2c1OC(C)C`, for which, in [7], the inhibition at 100 µM was below 4%.
Consider `COc1ccc2sc(C(=O)NC(C)C)c(OC(C)C)c2c1`, for which the inhibition at 100 µM in experiment [8] was 26%.
Consider `COc1ccc2c(c1)c(OC)c(C(N)=O)[s+]2[O-]` (centres undefined), for which, in [9], the inhibition at 100 µM is 40%.
In the case of `COc1ccc2c(c1)c(OC(C)C)c(C(N)=O)n2C`, the figures for the inhibition at 50 µM in experiment [1] and in experiment [5] were 84% and 92%, respectively. The IC50 in experiment [2] came to 10 µM; in experiment [3] it was 3.7 µM; in [4], 9.2 µM.
The compound `COc1ccc2sc(C(N)=O)c(OC(C)(C)C)c2c1` came in with an inhibition at 100 µM in experiment [10] of 97%.
Take `CC(C)OC1=C(C(N)=O)S(=O)(=O)c2ccc(O)cc21`: the inhibition at 50 µM in [11] is below 4%.
Turning to `CNC(=O)c1c(OC(C)C)c2cc(OC)ccc2[s+]1[O-]` (centres undefined), in experiment [12], testing at 100 µM gave an inhibition of 43%.
By Inhibition is commonly meant the change of the read-out against control, counted positive when it falls. A high value points to a strong effect. In experiment [13], `CCNC(=O)c1sc2ccc(OC)cc2c1OC(C)C` returned an Inhibition of 64%.
In [12], `COc1ccc2c(c1)c(OC(C)C)c(C(=O)NC(C)C)[s+]2[O-]` (centres undefined) came in with an inhibition at 100 µM of 8%.
The compound `COc1ccc2c(c1)c(Oc1ccccc1)c(C(N)=O)[s+]2[O-]` (centres undefined) returned an inhibition at 100 µM in experiment [14] of 15%.
As for `COc1ccc2c(c1)c(OC(C)C)c(C(N)=O)[s+]2[O-]` (centres undefined) [listing 1 of 3 here], in the experiment on Rattus norvegicus [15], the ID40 came out at 10.9 mg/kg. Further, the IC50 in experiment [2] was determined as 8.7 µM; in experiment [3], 4 µM; in experiment [16], 10 µM; in [4] it was 6.6 µM; in [17] it was 4 µM.
`COc1cccc2c(OC(C)C)c(C(N)=O)sc12`: the values for the inhibition at 50 µM in experiment [1], in experiment [11] and in [5] were below 4%, 35% and 21%, respectively.
The inhibition in vivo is the drop in the measured response relative to a control, in per cent. Higher therefore signals a strong effect. Regarding `COc1ccc2c(c1)c(OC(C)C)c(C(N)=O)[s+]2[O-]` (centres undefined) [listing 2 of 3 here], the inhibition at 50 µM in experiment [18] is 25%; in experiment [11], 20%; in experiment [20] it was 24%. In addition, testing at 50 mg/kg in the experiment with Rattus norvegicus [19] gave an inhibition in vivo of 5%.
`CCNC(=O)c1c(OC(C)C)c2cc(OC)ccc2[s+]1[O-]` (centres undefined) registered an inhibition at 100 µM in experiment [12] of 36%.
For the compound `COc1ccc2c(c1)c(OC(C)C)c(C(N)=O)[s+]2[O-]` (centres undefined) [listing 3 of 3 here], the IC50 in experiment [21] came out at 5.7 µM; in [22], 9.6 µM; in experiment [2] it was 4 µM. Moreover, the inhibition in vivo at 50 mg/kg in the experiment on Rattus norvegicus [23] turned out to be 83%.
Take `COc1ccc2c(c1)c(OC(C)C)c(C(=O)Nc1ccccc1)[s+]2[O-]` (centres undefined): the inhibition at 100 µM in experiment [7] was below 4%.
Turning to `COc1ccc2sc(C(=O)NCc3ccccc3)c(OC(C)C)c2c1`, the inhibition at 100 µM in [24] was 35%.
In the case of `CC(C)Oc1c(C(N)=O)[s+]([O-])c2ccc(O)cc12` (centres undefined), the IC50 was determined as 2.7 µM in experiment [21] and 5 µM in [22].
As for `COc1ccc2[nH]c(C(N)=O)c(OC(C)C)c2c1`, the figures for the inhibition at 50 µM in [1] and in experiment [5] were 83% and 89%, respectively. The figures for the IC50 in [2], in [3] and in experiment [4] were 8 µM, 2.5 µM and 7.9 µM, respectively.
As to `CC(C)Oc1c(C(N)=O)[s+]([O-])c2ccccc12` (centres undefined), the inhibition at 100 µM in experiment [9] is below 4%.
As to `CNC(=O)c1sc2ccc(OC)cc2c1OC(C)C`, the IC50 in experiment [2] was determined as 15 µM; in experiment [3], 6.6 µM; in experiment [4] it was 1.4 µM. Moreover, the Inhibition came to 83% in [25] and 85% in [26].

The values are drawn from ChEMBL document CHEMBL1128190, “Inhibition of E-selectin-, ICAM-1-, and VCAM-1-mediated cell adhesion by benzo[b]thiophene-, benzofuran-, indole-, and naphthalene-2-carboxamides: identification of PD 144795 as an antiinflammatory agent” (J Med Chem, 1995).
